Measured values taken from ChEMBL document CHEMBL3108700, “Designing anti-inflammatory drugs from parasitic worms: a synthetic small molecule analogue of the Acanthocheilonema viteae product ES-62 prevents development of collagen-induced arthritis” (J Med Chem, 2013).
The source made the active and inactive calls. How the calls were made is not given here.

Legend:
[1] = target: T1, Toll-like receptor 9 (Mus musculus) (UniProt Q9EQU3); test: Inhibition of TLR9 in BALB/c mouse BMDM assessed as downregulation of CpG-stimulated IL-6 level at 5 ug/ml preincubated for 18 hrs followed by CpG challenge measured after 24 hrs by ELISA relative to control
T1 sequence (whole entry): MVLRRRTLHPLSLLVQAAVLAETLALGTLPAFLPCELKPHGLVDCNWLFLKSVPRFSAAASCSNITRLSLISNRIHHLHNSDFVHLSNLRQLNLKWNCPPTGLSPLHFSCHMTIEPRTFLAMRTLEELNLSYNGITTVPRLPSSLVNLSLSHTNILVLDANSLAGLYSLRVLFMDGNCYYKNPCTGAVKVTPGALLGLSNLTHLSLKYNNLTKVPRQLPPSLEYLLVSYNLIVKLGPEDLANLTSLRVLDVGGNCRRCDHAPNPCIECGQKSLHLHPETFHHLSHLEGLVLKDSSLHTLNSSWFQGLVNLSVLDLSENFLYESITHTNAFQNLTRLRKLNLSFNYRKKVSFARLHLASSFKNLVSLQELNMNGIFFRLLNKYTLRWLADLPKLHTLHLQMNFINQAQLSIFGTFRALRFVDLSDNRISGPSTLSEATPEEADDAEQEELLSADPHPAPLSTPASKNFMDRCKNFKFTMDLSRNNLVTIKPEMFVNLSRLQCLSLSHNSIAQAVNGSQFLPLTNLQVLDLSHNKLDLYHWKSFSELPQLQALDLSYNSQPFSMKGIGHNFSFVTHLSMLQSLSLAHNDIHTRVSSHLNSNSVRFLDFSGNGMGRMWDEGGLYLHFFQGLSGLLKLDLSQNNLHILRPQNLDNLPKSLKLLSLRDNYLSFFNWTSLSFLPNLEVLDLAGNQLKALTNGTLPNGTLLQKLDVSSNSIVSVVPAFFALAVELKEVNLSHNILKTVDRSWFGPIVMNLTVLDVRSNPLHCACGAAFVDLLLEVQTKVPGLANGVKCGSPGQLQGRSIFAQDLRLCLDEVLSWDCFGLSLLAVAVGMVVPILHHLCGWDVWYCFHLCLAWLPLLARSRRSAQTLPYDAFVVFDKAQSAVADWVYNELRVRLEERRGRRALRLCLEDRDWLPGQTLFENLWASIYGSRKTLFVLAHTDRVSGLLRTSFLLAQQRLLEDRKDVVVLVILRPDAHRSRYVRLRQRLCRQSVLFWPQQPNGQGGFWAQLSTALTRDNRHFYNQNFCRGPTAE
Procedure, shortened: (§1)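 BALB/c male bone marrow macrophages were differentiated 7 days with L929 supernatant (≥99% CD11b+/F4/80+). Cells were plated at 2 × 10^5/well in triplicate, rested overnight, and given compounds at 5 μg/mL for 18 h. They were then stimulated with 100 ng/mL S. minnesota LPS, 10 ng/mL Pam3CSK4 (BLP) or 0.01 μM CpG for 24 h. Supernatant IL-12p40 and IL-6 were measured by ELISA (sensitivity 16 pg/mL).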

[2] = target: T1, Toll-like receptor 9 (Mus musculus); test: Inhibition of TLR9 in BALB/c mouse BMDM assessed as downregulation of CpG-stimulated IL-12p40 level at 5 ug/ml preincubated for 18 hrs followed by CpG challenge measured after 24 hrs by ELISA relative to control; procedure, shortened: as §1
TLR2/TLR6 (Mus musculus) [3] = target: T2, TLR2/TLR6 (Mus musculus) (UniProt Q9QUN7+Q9EPW9); test: Inhibition of TLR2/6 in BALB/c mouse BMDM assessed as downregulation of BLP-stimulated IL-6 level at 5 ug/ml preincubated for 18 hrs followed by BLP challenge measured after 24 hrs by ELISA relative to control; format: protein-complex assay; procedure, shortened: as §1
TLR2/TLR6 (Mus musculus) [4] = target: T2, TLR2/TLR6 (Mus musculus); test: Inhibition of TLR2/6 in BALB/c mouse BMDM assessed as downregulation of BLP-stimulated IL-12p40 level at 5 ug/ml preincubated for 18 hrs followed by BLP challenge measured after 24 hrs by ELISA relative to control; format: protein-complex assay; procedure, shortened: as §1
[5] = target: T3, Toll-like receptor 4 (Mus musculus) (UniProt Q9QUK6); test: Inhibition of TLR4 in BALB/c mouse BMDM assessed as downregulation of LPS-stimulated IL-6 level at 5 ug/ml preincubated for 18 hrs followed by LPS challenge measured after 24 hrs by ELISA relative to control; procedure, shortened: as §1
T3 sequence (whole entry): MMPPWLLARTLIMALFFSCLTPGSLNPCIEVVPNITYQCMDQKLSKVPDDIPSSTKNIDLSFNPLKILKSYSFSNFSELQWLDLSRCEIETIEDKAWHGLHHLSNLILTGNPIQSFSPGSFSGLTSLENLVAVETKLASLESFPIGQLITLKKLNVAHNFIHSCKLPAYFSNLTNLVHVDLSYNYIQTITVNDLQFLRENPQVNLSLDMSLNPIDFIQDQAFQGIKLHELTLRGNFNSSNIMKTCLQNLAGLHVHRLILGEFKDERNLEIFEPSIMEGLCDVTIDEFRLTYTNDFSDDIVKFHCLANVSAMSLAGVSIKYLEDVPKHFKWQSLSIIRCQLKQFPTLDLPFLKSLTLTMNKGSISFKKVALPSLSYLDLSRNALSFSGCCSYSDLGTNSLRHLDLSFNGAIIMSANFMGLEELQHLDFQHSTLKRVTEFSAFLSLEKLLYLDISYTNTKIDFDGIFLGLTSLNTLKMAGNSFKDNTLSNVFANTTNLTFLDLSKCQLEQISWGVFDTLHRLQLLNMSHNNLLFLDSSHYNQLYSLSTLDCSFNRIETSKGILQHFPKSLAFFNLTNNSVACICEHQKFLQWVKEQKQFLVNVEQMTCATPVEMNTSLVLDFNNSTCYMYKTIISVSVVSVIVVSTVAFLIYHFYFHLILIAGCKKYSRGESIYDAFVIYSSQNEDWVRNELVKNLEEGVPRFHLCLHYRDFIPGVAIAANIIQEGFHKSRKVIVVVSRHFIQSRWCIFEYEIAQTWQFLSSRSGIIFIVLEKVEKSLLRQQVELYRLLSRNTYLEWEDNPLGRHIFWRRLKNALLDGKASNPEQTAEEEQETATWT

[6] = target: T3, Toll-like receptor 4 (Mus musculus); test: Inhibition of TLR4 in BALB/c mouse BMDM assessed as downregulation of LPS-stimulated IL-12p40 level at 5 ug/ml preincubated for 18 hrs followed by LPS challenge measured after 24 hrs by ELISA relative to control; procedure, shortened: as §1

SMILES | inhibition [1] | inhibition [2] | inhibition (TLR2/TLR6 (Mus musculus) [3]) | inhibition (TLR2/TLR6 (Mus musculus) [4]) | inhibition [5] | inhibition [6]
Cc1ccc(CNS(=O)(=O)CCN(C)CCN(C)C)cc1 | Active | inactive | Active | inactive | Active | Active
O=C(CCN1CCOCC1)NCc1cccc2cnccc12 | inactive | inactive | inactive | Active | inactive | inactive
O=S(=O)(CCN1CCOCC1)Nc1ccc(F)cc1 | inactive | inactive | inactive | inactive | inactive | Active
O=S(=O)(Cc1ccc2ccccc2c1)NCCN1CCOCC1 | Active | Active | inactive | Active | Active | inactive
O=[N+]([O-])c1ccc(CNS(=O)(=O)CCN2CCCC2)cc1 | inactive | inactive | inactive | inactive | inactive | inactive
CN(C)CCNS(=O)(=O)Cc1ccc([N+](=O)[O-])cc1 | inactive | inactive | Active | inactive | inactive | inactive
O=S(=O)(CCN1CCSCC1)c1ccccc1 | inactive | inactive | inactive | inactive | Active | Active
CN(C)CCOP(=O)(O)Cc1ccc(Br)cc1 | inactive | inactive | inactive | inactive | inactive | inactive
O=S(=O)(CCN1CCCC1)NCc1ccccc1 | inactive | inactive | inactive | inactive | inactive | inactive
CN(C)CCCNC(=O)Cc1ccccc1 | inactive | inactive | inactive | inactive | inactive | inactive
Cc1ccc(CP(=O)(O)OCCN(C)C)cc1 | inactive | inactive | inactive | inactive | inactive | inactive
O=S(=O)(CCN1CCOCC1)NCc1ccc(Br)cc1 | inactive | inactive | inactive | inactive | inactive | inactive
CN(C)CCN(C)CCS(=O)(=O)c1ccccc1 | inactive | inactive | inactive | inactive | inactive | inactive

Now from value to compound:

inhibition [1] | inhibition [2] | inhibition (TLR2/TLR6 (Mus musculus) [3]) | inhibition (TLR2/TLR6 (Mus musculus) [4]) | inhibition [5] | inhibition [6] | SMILES
inactive | inactive | inactive | Active | Active | Active | C[N+]1(CCS(=O)(=O)Cc2ccc(Br)cc2)CCCC1
inactive | inactive | inactive | inactive | inactive | inactive | CC[C@@H](C)NCCS(=O)(=O)c1ccccc1
inactive | inactive | inactive | inactive | inactive | inactive | Cc1ccc(CS(=O)(=O)NCCN2CCOCC2)cc1
inactive | inactive | inactive | inactive | inactive | inactive | Cc1ccc(CS(=O)(=O)CCCN(C)C)cc1
inactive | inactive | inactive | inactive | Active | inactive | O=S(=O)(CCN1CCOCC1)Cc1ccc(F)cc1
inactive | inactive | inactive | inactive | inactive | inactive | CC[C@H](C)NCCS(=O)(=O)Cc1cccc(F)c1
inactive | inactive | inactive | inactive | inactive | inactive | C[N+](C)(C)CCS(=O)(=O)Cc1ccc(Br)cc1
inactive | inactive | inactive | Active | inactive | inactive | O=S(=O)(CCN1CCCC1)Cc1ccc(F)cc1
Active | Active | inactive | Active | inactive | Active | Cc1ccc(CS(=O)(=O)CC[N+](C)(C)C)cc1
inactive | inactive | Active | Active | inactive | inactive | CC[C@@H](C)NCCS(=O)(=O)Cc1cccc(F)c1
inactive | inactive | inactive | inactive | inactive | inactive | CN(C)CCCNS(=O)(=O)Cc1ccc(Br)cc1
